Laboratory results as given in ChEMBL document CHEMBL3621094, “Effect of alkyl group on transnitrosation of N-nitrosothiazolidine thiocarboxamides” (Bioorg Med Chem, 2015).

Assays:
Assay type in all cases: physicochemical
[1] = Transnitrosation activity assessed as pseudo first order rate constant at 0.45 mM in presence of 5 mM GSH at pH 3.4 at 37 degC under dark condition; conditions: pH 3.4, 450 µM
[2] = Transnitrosation activity assessed as S-nitrosoglutathione level at 0.45 mM in presence of 5 mM GSH at pH 1.5 at 37 degC under dark condition; conditions: pH 1.5, 450 µM
In short: (§1)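 Nitrosamine (4.5 mM acetonitrile stock, 0.45 mM final) added to GSH (5.0 mM) with DTPA. The mixture was acidified to pH 1.5 with 0.1 M HCl and held at 37 °C in the dark. GSNO formation was followed against time, and data were taken after 24 h.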

[3] = Transnitrosation activity assessed as pseudo first order rate constant at 0.45 mM in presence of 5 mM GSH at pH 1.4 at 37 degC under dark condition; conditions: pH 1.4, 450 µM
In short: (§2)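 Pseudo-first-order kobs for GSNO formation was measured at 0.45 mM N-nitrosamine, 5.0 mM GSH with DTPA, and 37 °C, with pH set by HCl (pH-rate profile 1.4–3.3). kobs was the least-squares slope of the initial linear part of ln{[GSNO∞]/([GSNO∞]−[GSNO])} versus time, taking GSNO∞ as the initial nitroso compound level (0.45 mM). There were three separate trials.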

[4] = Transnitrosation activity assessed as pseudo first order rate constant at 0.45 mM in presence of 5 mM GSH at pH 2.8 at 37 degC under dark condition; conditions: pH 2.8, 450 µM; in short: as §2
[5] = Transnitrosation activity assessed as pseudo first order rate constant at 0.45 mM in presence of 5 mM GSH at pH 2 at 37 degC under dark condition; conditions: pH 2, 450 µM; in short: as §2
[6] = Transnitrosation activity assessed as pseudo first order rate constant at 0.45 mM in presence of 5 mM GSH at pH 1.7 at 37 degC under dark condition; conditions: pH 1.7, 450 µM; in short: as §2
[7] = Transnitrosation activity assessed as pseudo first order rate constant at 0.45 mM in presence of 5 mM GSH at pH 1.5 at 37 degC under dark condition; conditions: pH 1.5, 450 µM; in short: as §2
[8] = Transnitrosation activity assessed as S-nitrosoglutathione yield at 0.45 mM in presence of 5 mM GSH at pH 1.5 at 37 degC under dark condition after 24 hrs; conditions: pH 1.5, 24 h, 450 µM
In short: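 Reaction run at 0.45 mM N-nitrosamine and 5.0 mM GSH, with DTPA, at pH 1.5 (HCl) and 37 °C in the dark. After 24 h, yield was calculated as GSNO formed divided by N-nitrosamine consumed.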

[9] = Transnitrosation activity assessed as pseudo first order rate constant at 0.45 mM in presence of 5 mM GSH at pH 2.2 at 37 degC under dark condition; conditions: pH 2.2, 450 µM; in short: as §2
[10] = Transnitrosation activity assessed as compound consumption level at 0.45 mM in presence of 5 mM GSH at pH 1.5 at 37 degC under dark condition after 24 hrs; conditions: pH 1.5, 24 h, 450 µM; in short: as §1

Row | Structure (SMILES) | log K [1] | Activity [2] | log K [3] | log K [4] | log K [5] | log K [6] | K [7] | Activity [8] | log K [9] | Activity [10]
1 | NC(=S)C1CSCN1N=O (stereo not drawn) | -6.37 | 0.43 mM | -3.73 | -6.16 | -5.24 | -4.24 | 1301 ×10⁻⁷ /s | 95% | -4.73 | 0.45 mM
2 | CNC(=S)C1CSCN1N=O (stereo not drawn) |  | 0.38 mM |  |  |  |  | 464 ×10⁻⁷ /s | 85% |  | 0.45 mM
3 | CN(C)C(=S)C1CSCN1N=O (stereo not drawn) |  | 0.38 mM |  |  |  |  | 405 ×10⁻⁷ /s | 84% |  | 0.45 mM
